# Measured values gathered from unrelated publications.
# Target: Dual specificity protein kinase TTK (TTK, Homo sapiens, UniProt P33981)
# One construct used (P33981 1-857): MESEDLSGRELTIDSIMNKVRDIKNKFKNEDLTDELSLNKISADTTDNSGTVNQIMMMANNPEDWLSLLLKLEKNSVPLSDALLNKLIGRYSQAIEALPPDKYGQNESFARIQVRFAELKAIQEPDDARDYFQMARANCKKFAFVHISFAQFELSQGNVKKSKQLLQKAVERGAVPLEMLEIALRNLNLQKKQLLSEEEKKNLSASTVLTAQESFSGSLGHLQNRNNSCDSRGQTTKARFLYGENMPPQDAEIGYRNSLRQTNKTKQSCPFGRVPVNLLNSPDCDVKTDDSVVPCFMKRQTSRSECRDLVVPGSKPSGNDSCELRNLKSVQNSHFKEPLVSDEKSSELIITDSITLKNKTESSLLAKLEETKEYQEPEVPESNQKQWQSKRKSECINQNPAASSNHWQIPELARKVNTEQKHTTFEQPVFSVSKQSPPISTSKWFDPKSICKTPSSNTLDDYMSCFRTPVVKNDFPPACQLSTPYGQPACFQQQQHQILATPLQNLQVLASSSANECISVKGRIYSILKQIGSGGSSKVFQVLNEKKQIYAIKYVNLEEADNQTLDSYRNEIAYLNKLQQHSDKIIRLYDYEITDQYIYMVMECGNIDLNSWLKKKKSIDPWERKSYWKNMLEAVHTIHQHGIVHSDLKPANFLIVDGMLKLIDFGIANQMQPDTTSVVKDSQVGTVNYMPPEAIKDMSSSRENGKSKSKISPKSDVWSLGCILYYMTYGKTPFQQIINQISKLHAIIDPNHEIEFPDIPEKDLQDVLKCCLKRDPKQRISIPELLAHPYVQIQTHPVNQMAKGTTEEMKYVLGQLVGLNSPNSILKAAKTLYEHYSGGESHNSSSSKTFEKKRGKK
SMILES,read-out,method,tested at,remaining binding [%]
FC(F)(F)Oc1cccc(-c2cnc3ccc(-c4ccncc4)nn23)c1,binding,competition with immobilised ligand,5 µM,53
N[C@H]1CCN(c2nccc(-c3cnn4ncccc34)n2)C1,binding,,1 µM,93
COc1cnc(Nc2cccc(S(N)(=O)=O)c2)nc1N1CCN(c2ccccc2)CC1,binding,competition with immobilised ligand,1 µM,83
O=C(c1ccc(Nc2ncc(Cl)c(-c3cc4ccccc4s3)n2)cc1)N1CCC(N2CCCC2)CC1,binding,competition with immobilised ligand,1 µM,41
CN(CCCC(F)(F)F)c1nccc(-c2cnn3ncccc23)n1,binding,,1 µM,64
C[C@@H](c1ccc(-n2cnc3c(N)ncnc32)cc1)N1CCc2nn(C)c(Cc3ccccc3)c2C1=O,binding,competition with immobilised ligand,0.1 µM,85
O=C(c1ccc(Nc2nccc(-c3cc4ccccc4s3)n2)cc1)N1CCC(N2CCCC2)CC1,binding,competition with immobilised ligand,1 µM,57
C[C@@H]1CCN(c2nccc(-c3cnn4ncccc34)n2)C1,binding,,1 µM,46
CCCCN(CCCC)C(=O)CN1C[C@H](c2cc(OC)c3c(c2)OCO3)[C@@H](C(=O)O)[C@@H]1CC(C)(C)CCC,cell-free assay,competition with immobilised ligand,1 µM,100
Nc1ncc2c(n1)-c1c([nH]c3ccc(C#CC4CC4)cc13)CCCC2,binding,competition with immobilised ligand,1 µM,100
CSc1cccnc1N1CCN(Cc2nc3ccccc3[nH]2)CC1,cell-free assay,competition with immobilised ligand,1 µM,98
O=C(NCC1CCOCC1)c1n[nH]cc1NC(=O)c1c(F)cccc1F,binding,competition with immobilised ligand,1 µM,84
CO[C@@H](C)c1c(Nc2ccc([C@H](N(C)C(=O)C3CCS(=O)(=O)CC3)C(F)(F)F)cc2)cnc2cc(Cl)nn12,cell-free assay,competition with immobilised ligand,1 µM,77
CN(C)c1nccc(-c2cnn3ncccc23)n1,binding,,1 µM,100
COc1ccc2c(c1)O[C@H](c1ccc(OC)c(OC)c1)C[C@@H]2NC(=O)C1(c2ccc3c(c2)OC(F)(F)O3)CC1,cell-free assay,competition with immobilised ligand,1 µM,100
C=CC(=O)N1CCC(C(=O)NCC(=O)N2CCN(c3nc(-c4cnc(N)nc4C(F)F)nc(N4CCOCC4)n3)CC2)CC1,binding,competition with immobilised ligand,1 µM,92
O=C(N[C@H]1CCCCC/C=C\C2C[C@@]2(C(=O)O)NC(=O)[C@@H]2C[C@@H](Oc3ccncc3)CN2C1=O)OC1CCCC1 (some centres unmarked),binding,competition with immobilised ligand,1 µM,79
Cc1cnn2ncc(-c3ccnc(N(C)C)n3)c2c1,binding,,1 µM,100
CC1=C(C#N)C(c2ccc3c(c2)c(NC(=O)c2ccccc2C)nn3C)C(C#N)=C(C)N1,cell-free assay,competition with immobilised ligand,1 µM,82
O=C(NCCCN1CCOCC1)c1ccc(Nc2nccc(-c3cc4ccccc4s3)n2)cc1,binding,competition with immobilised ligand,1 µM,72
